Where two headings read alike, the source gives them in different places.
Columns and labels:
[1] = target: recombinant human DDAH1 (rhDDAH1) (Homo sapiens, UniProt O94760); experiment: Colorimetric microplate DDAH activity assay; assay type: biochemical
[2] = test system: human microvascular endothelial cells; experiment: Intracellular ADMA in human endothelial cells; assay type: cell-based; conditions: 20 μM, 24 hours
Method in brief: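 HMEC-1 microvascular endothelial cells in serum-free DMEM got test compound (20 μM final), a known DDAH1 inhibitor as control, or DMSO vehicle for 3 h. Medium was then switched to DMEM with 10% FBS, 4mM HEPES and penicillin/streptomycin (pH 7.6), 37°C/5% CO2, until 24 h. Cells were washed and lysed; protein measured by Coomassie; intracellular ADMA by ELISA. Duplicate experiments; unpaired t-test versus vehicle.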

rhDDAH1 [3] = target: T1, rhDDAH1 (Homo sapiens, UniProt O94760); experiment: Reversibility study by inhibitor dilution; assay type: biochemical; conditions: DDAH 30 μM pre-incubated with inhibitor, serially diluted
Method in brief: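 DDAH (30 μM, 100-fold above the enzymatic assay concentration) was pre-incubated with test compound at three concentrations, then diluted. Recovery of enzymatic activity was read by fluorometric DDAH assay, with a known DDAH1 inhibitor as control.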

[4] = test system: human saphenous vein segments; experiment: NOx release from human saphenous vein segments; conditions: 24 hours; in the presence or absence of A23187 (0.5 μM); omeprazole 3–100 μM, L-257 100 μM
Method in brief: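 Saphenous vein segments harvested during CABG surgery were rinsed in lactated Ringer's solution, cut into 0.5 cm pieces and held in endothelial cell medium. They were kept basal or stimulated with A23187 (0.5 μM) for 24 hours with test compound, a reference DDAH1 inhibitor or vehicle. Griess reaction measured total nitrite (NOx) in the conditioned medium. Duplicate experiments, mean ± SEM, one-way ANOVA with Bonferroni post-test versus vehicle.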

DDAH = DDAH (Homo sapiens, UniProt O94760); experiment: High throughput screen for DDAH inhibitors; assay type: biochemical; conditions: primary hits of the screen of about 130,000 small molecules
Method in brief: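 Purified recombinant human DDAH1 was used in a DDAH activity assay to screen a library of about 130,000 small molecules. Activity was monitored by colorimetric and fluorometric assays. Hits were compounds inhibiting DDAH by more than 30%. Primary hits were then validated with orthogonal colorimetric and fluorimetric activity assays.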

[5] = Serum ADMA levels in mice in vivo; set-up: species or system mouse; conditions: C57BL/6J mice; 30 mg/kg/day subcutaneous; 5-week study period
[6] = single oral dose of 30 mg, cited from earlier work
rhDDAH1 [7] = target: T1, rhDDAH1; experiment: Surface plasmon resonance enzyme-drug binding study; conditions: 12.5–100 μM; rhDDAH1 amine coupled to CM5 chip; pH 6.5
Method in brief: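 rhDDAH1 was purified with HEPES elution (10mM HEPES in PBS) to avoid competing amines, then amine-coupled to a CM5 chip. Test compound from a DMSO stock, or DMSO vehicle, was diluted in 100mM Na2HPO4, pH 6.5. It was passed over the chip at 4 concentrations (serial dilution, 12.5–100 μM). Binding was followed in real time as sensorgram peaks, in duplicate experiments.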

HMVECs [8] = experiment: Western blot of DDAH1 and DDAH2 expression in HMVECs; assay type: cell-based, human; conditions: 3–100 μM for 24 hours
[9] = test system: primary human microvascular endothelial cells (HMVECs); experiment: Intracellular NOx in endothelial cells; assay type: cell-based; conditions: 24 hours; lysates, normalized to total protein
Method in brief: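 Primary HMVECs were exposed to vehicle or various concentrations of test compound for 24 h, with a selective DDAH1 inhibitor as control. Total nitrite (NOx) in cell lysates was measured by Griess reaction and normalized to total protein. Values come from duplicate experiments.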

HMVECs [10] = experiment: Western blot of eNOS and phospho-eNOS in HMVECs; assay type: cell-based, human; conditions: HMVEC lysate, normalized to β-actin
Method in brief: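 Endothelial cell lysates (20 μg) from cells exposed to test compound or vehicle were analysed by Western blot for total eNOS and phospho-eNOS. VEGF (50 ng/mL) served as positive control for eNOS phosphorylation. Bands were normalized to β-actin.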

mouse thoracic aorta = experiment: Vascular reactivity of isolated mouse thoracic aorta ex vivo; conditions: aorta exposed for 24 hours
[11] = IC50, 8 point concentration range 0.78–100 μM, Mean ± SEM, triplicate

DDAH, sequence (O94760 whole entry): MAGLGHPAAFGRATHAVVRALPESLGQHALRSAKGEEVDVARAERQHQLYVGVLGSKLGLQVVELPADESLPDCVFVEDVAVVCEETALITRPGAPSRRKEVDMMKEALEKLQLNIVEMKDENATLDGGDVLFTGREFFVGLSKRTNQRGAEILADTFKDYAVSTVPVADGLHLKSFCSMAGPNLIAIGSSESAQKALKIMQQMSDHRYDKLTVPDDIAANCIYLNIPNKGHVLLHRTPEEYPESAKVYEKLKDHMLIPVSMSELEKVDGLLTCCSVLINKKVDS
T1 sequence (O94760 whole entry): as above
recombinant human DDAH1 (rhDDAH1), sequence (O94760 whole entry): as above

With `COc1ccc2nc([S@@+]([O-])Cc3ncc(C)c(OC)c3C)[nH]c2c1` [Esomeprazole, esomeprazole] the IC50 [1, 11] was 52 ± 5 µM and the “increase of intracellular ADMA compared to vehicle control” value [2] was ~ 30%.
For `COCCNC(N)=NCCC[C@H](N)C(=O)O` [L-257], the “reversibility of inhibition of DDAH enzymatic activity upon dilution” value (rhDDAH1 [3]) was “complete reversibility upon dilution”, the “effect on intracellular ADMA” value ([2]; control DDAH inhibitor) was “increased ADMA” and the “NOx released from isolated human saphenous veins” value [4] was “significantly inhibited”.
In the case of `Cc1c(OCC(F)(F)F)ccnc1C[S+]([O-])c1nc2ccccc2[nH]1` (stereo not shown) [Lansoprazole, lansoprazole], the “inhibition of DDAH in high throughput screen” value (DDAH) is reported as “more than 30%”, the “increase of intracellular ADMA compared to vehicle control” value [2] is reported as ~ 30% and the “increase of serum ADMA compared to vehicle control” value [5] is reported as “about 20%”. The Cmax ([6]; read-out: maximum plasma concentration (Cmax)) was 2 to 6 µM and the “time to maximum plasma concentration” value [6] was ≤ 3 h.
With `COc1ccc2[nH]c([S+]([O-])Cc3ncc(C)c(OC)c3C)nc2c1` (stereo not shown) [Omeprazole, omeprazole] the “inhibition of DDAH in high throughput screen” value (DDAH) was “more than 30%”, the IC50 [1, 11] was 58 ± 5 µM and the IC50 ([1]; IC50, IC50 value used to set the concentrations of the reversibility study) was ~60 µM. For the same compound, the “binding to DDAH (SPR sensorgram)” value (rhDDAH1 [7]) was “direct interaction between the PPI and DDAH”, the “reversibility of inhibition of DDAH enzymatic activity upon dilution” value (rhDDAH1 [3]) was “rapid and almost complete reversibility” and the “protein expression of DDAH1 and DDAH2” value (HMVECs [8]) was “neither regulated the expression of DDAH1 nor that of DDAH2”. For the same compound, the “levels of nitrogen oxides (NOx) in cultured endothelial cells” value [9] was “dose-dependently reduced”, the “expression of total eNOS and active eNOS (phospho-eNOS)” value (HMVECs [10]) was “downregulated” and the “NOx released from isolated human saphenous veins” value [4] was “significantly inhibited”. The “contraction to phenylephrine (PE)” value (mouse thoracic aorta) was “enhanced the contraction to phenylephrine”, the “endothelium independent vasorelaxation to sodium nitroprusside” value (mouse thoracic aorta) was “did not effect” and the “relaxation to acetylcholine (ACh)” value (mouse thoracic aorta) was “blunted the relaxation to acetylcholine”.
For `COc1ccnc(C[S+]([O-])c2nc3ccc(OC(F)F)cc3[nH]2)c1OC` (stereo not shown) [Pantoprazole, pantoprazole], the “inhibition of DDAH in high throughput screen” value (DDAH) was “more than 30%”.
In the case of `COc1ccc2[nH]c([S+]([O-])Cc3ncc(C)c(OC)c3C)nc2n1` (stereo not shown) [Tenatoprazole, tenatoprazole], the “inhibition of DDAH in high throughput screen” value (DDAH) is reported as “more than 30%” and the IC50 [1] is reported as 61 ± 1.5 µM.

— paper PMC3838201 (Circulation, 2013)
